Cneo AK release – causes C. neoformans cell lysis; AID 651654; adenylate kinase release luminescence, 4 h; normalised: neutral wells 0, clomiphene wells 100; lysis activity, % at 15 µM; hit rate 0.2% among 360,000;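 active means mean lysis activity across replicates of at least 80%, whatever share of replicates individually reach that level; inactive means mean lysis activity below 80%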
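Material – log-phase Cryptococcus neoformans yeast cells · Input – 5 × 10^6 yeast cells/mL · Medium – fresh YPD growth medium · Doses – single compound concentration per well · Timing – static 4 h at 37 °C with compound, 1 h detection · Detection – adenylate kinase release luminescence · Read-out – signal increase indicating cell lysis · Control set – Clomiphene as positive lysis control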
PGC1a acetyl inh – lowers PGC1a acetylation signal in U2OS cells; AlphaScreen anti-acetyl-lysine; with virally co-expressed GCN5 acetyltransferase; hit rate 0.17% among 350,000; inhibition, % at 15.6 µM;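 active means every replicate shows inhibition of at least 40%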;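 further: 0% = neutral control wells and 100% = positive control wells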
PglD DTNB – blocks C. jejuni PglD acetyltransferase activity. inhibition, % at 12.5 µM. purified PglD enzyme, DTNB colorimetric CoA detection. hit rate 0.098% among 360,000; in the data active means inhibition above about 16%, passing the limit was not always enough
FGF22 binding – shifts melting point of recombinant human FGF22. activity (Tm shift, normalised), % at 9.99 µM. Q9HCT0. recombinant FGF22 thermal shift, SYPRO orange fluorescence; percent of sucrose octasulfate shift, DMSO zero. hit rate 1.5% among 340,000;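 active means mean Tm shift, scaled 0 neutral to 100 positive control, at about 1.3% or above, every replicate too, limit read from the data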
Target sequence (Q9HCT0 whole entry, looked up): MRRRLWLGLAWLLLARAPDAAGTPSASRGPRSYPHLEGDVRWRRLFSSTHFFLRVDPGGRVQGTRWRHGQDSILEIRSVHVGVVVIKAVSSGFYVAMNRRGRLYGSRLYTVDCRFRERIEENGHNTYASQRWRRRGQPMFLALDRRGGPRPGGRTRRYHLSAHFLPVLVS
Vif inh – blocks HIV Vif function; inhibition, % at 7.49 µM; HEK293T cells, Vif self-association by quenched fluorescence, imaging, 24 h; AID 602346; hit rate 0.35% among 340,000; in the data active means inhibition above about 50%, passing the limit was not always enough
rRNA inh HTS – selective bacterial rRNA inhibition in E. coli; AID 720706; GFP signal change (wild-type ribosome), % (concentration not given with the values); hit rate 1.6% among 350,000; E. coli WT GFP vs humanized-ribosome RFP mutants, fluorescence, 24 h; stronger effect = lower value; DMSO median 0, no signal -100;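 active means significant combined selectivity score with lowered wild-type GFP, culture density cut under 30%, mutant RFP and density less affected; inactive means any of these conditions unmet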
Numbers without * were called inactive; . = no result shown. The list is not random: actives were taken first. Their share in the collection is about 2.9%.

SMILES	Cneo AK release	PGC1a acetyl inh	PglD DTNB	FGF22 binding	Vif inh	rRNA inh HTS
CCC(=O)N1CC2(C1)[C@@H](c1ccccc1)[C@@H](CO)N2S(=O)(=O)Cc1ccccc1	.	-4	.	0	.	6
COc1ccccc1OCC(=O)Nc1ccc(S(=O)(=O)N2CCN(C)CC2)cc1	7	11	5	0	-4	11
COCCN(C(=O)CSc1nnc(-c2ccccc2F)n1C)c1c(N)n(Cc2ccccc2)c(=O)[nH]c1=O	3	-1	-3	43*	-2	.
CN(C(=O)COC(=O)c1cnc(Cl)c(Cl)c1)C1CCS(=O)(=O)C1 (stereo not drawn)	2	-13	-5	0	12	4
Cc1ccc(S(=O)(=O)NCC[C@@H]2CC[C@H](NC(=O)C3CCOCC3)[C@@H](CO)O2)cc1	47	-18	0	1	.	6
COc1ccc(NC(=O)Nc2ccc3c(c2)C(=O)N([C@H](C)CO)C[C@@H](C)[C@@H](CN(C)C(=O)NC2CCCCC2)O3)cc1	-2	-9	1	0	.	-1
CC(C)(C)N(Cc1ccccc1)C(=O)COC(=O)C1CCN(c2ccc(C(F)(F)F)cn2)CC1	-1	18	5	0	0	4
Clc1cccc(CN2CCN(Cc3nc(CCc4ccccc4)no3)CC2)c1	-5	5	4	0	-2	-32*
CSc1nc2ncc(C(=O)O)c(N)n2n1	-1	-10	-1	0	51*	4
COc1ccc(OC)c(-c2nn(-c3ccccc3)cc2C(=O)NCC(c2ccco2)N2CCCC2)c1 (stereo not drawn)	-1	-18	0	0	54*	-3
CCN(CC)c1ccc(N=Cc2ccccc2[N+](=O)[O-])cc1	0	.	1	-1	-7	-32*
COc1ccc(C(=O)CSc2nnc(CNc3ccc(F)cc3)o2)cc1	.	.	.	1	-11	16
CCn1cnc2scc(-c3ccccc3)c2c1=O	-1	.	-1	.	1	.
C[C@@H]1CN([C@@H](C)CO)C(=O)c2cc(NC(=O)Nc3cccc4ccccc34)ccc2O[C@@H](C)CCCCO[C@@H]1CN(C)S(=O)(=O)c1cn(C)cn1	-4	-14	0	-1	.	-4
O=C(C[C@@H]1CC[C@@H]2[C@H](COC[C@H](O)CN2C(=O)c2ccc(F)cc2)O1)NCc1cccc(F)c1	-4	0	0	1	.	-2
Cn1c(SCc2cccc(Br)c2)nnc1-c1ccccn1	0	-26	-17	0	-3	-35*
CC(=O)c1cnn(-c2ccccc2)c1C	.	2	.	0	-23	30
CCNC(=O)C[C@@H]1CC[C@H]2[C@@H](COC[C@H](O)CN2Cc2ccccc2F)O1	-1	-1	1	0	.	1
Cc1ccccc1COc1ccc(/C=C(\C#N)C(N)=O)cc1	-2	.	-1	44*	22	12
Clc1cccc(Cl)c1CN1CCN(c2ncccn2)CC1	-3	-6	9	0	-7	-22
O=C(O)C(=Cc1ccncc1)c1cccc2ccccc12	-1	-1	-3	43*	22	-10
CSc1cccc(NC(=S)N2CCC(c3ccccc3)C2)c1 (stereo not drawn)	10	-5	6	0	-4	-25*
Cc1ccc(C2=NC(=O)/C(=C/c3cc(O)c(O)c(Br)c3)S2)cc1	3	9	-2	43*	1	-42
COc1ccc(/C=C/C(=O)Nc2ccc(C(C)=O)cc2)cc1S(=O)(=O)N1CCOCC1	1	2	-2	0	1	11
Cc1nc(N2CCOCC2)nc(Oc2ccccc2)c1[N+](=O)[O-]	.	.	.	0	18	-43*
SMILES	Cneo AK release	PGC1a acetyl inh	PglD DTNB	FGF22 binding	Vif inh	rRNA inh HTS
O=C(NC(=S)Nc1ccc(Br)cc1)C1CCC1	146*	-4	4	0	-2	-8
S=C(NCCCn1ccnc1)Nc1ccc(Cl)cc1Cl	.	.	.	0	3	-23*
C[C@@H]1CCCCO[C@@H](CN(C)Cc2ccc(C(F)(F)F)cc2)[C@H](C)CN([C@H](C)CO)C(=O)c2cc(NS(=O)(=O)c3ccccc3)ccc2O1	-25	-5	9	.	.	-1
CCCn1c(SCC(=O)Nc2cccc(C)n2)nc2c1c(=O)n(C)c(=O)n2C	.	4	.	43*	-2	20
CC1=C(C(=O)OC2CCCC2)C(c2coc3ccccc3c2=O)C2=C(CC(C)(C)CC2=O)N1 (stereo not drawn)	-1	-15	7	0	-4	-22*
CNC[C@@H]1Oc2cc(C#Cc3ccc(OC)cc3)ccc2S(=O)(=O)N([C@@H](C)CO)C[C@H]1C	-1	-23	2	0	.	1
Cc1c(C(=O)NNc2c(Cl)cccc2Cl)n(C)oc1=O	.	1	.	0	3	-22*
C/C(=N\OC(=O)c1c(-c2ccccc2Cl)noc1C)c1ccncc1	.	.	.	0	-6	-23*
Oc1ccc(N=Cc2ccc(O)c(O)c2)cc1	-2	1	.	.	11	.
CCNC(=O)C[C@@H]1CC[C@@H](NS(=O)(=O)c2ccc(C)cc2)[C@H](CO)O1	0	31	1	0	.	-1
Cc1c(Cc2c(C)n(C)n(-c3ccccc3)c2=O)c(=O)n(-c2ccccc2)n1C	-1	5	-3	.	-2	.
COc1ccc(/C=C/C(=O)N2CCN(c3ccccn3)CC2)cc1	-5	.	2	0	-9	-23*
CO[C@@H]1CN(C)C(=O)c2cc(NC(=O)C3CC3)ccc2OC[C@H](C)N(C(=O)c2ccncc2)C[C@H]1C	102*	0	-1	0	.	0
O=C(c1ccccc1)N(Cc1ccccc1)c1ccccn1	-1	-14	8	.	0	.
O=c1cc(O)c(-c2ccc(Cl)c(Cl)c2)c(Cl)[nH]1	-1	1	-3	0	4	-27*
CN(C)c1cccc(C(=O)Nc2ccc3nc4n(c(=O)c3c2)CCCCC4)c1	-2	-3	1	0	.	-26*
Cc1cc(C)c(C#N)c(Sc2nc(C)c([N+](=O)[O-])c(C)c2C#N)n1	.	.	.	1	-4	9
N#C/C(=C/c1ccc(OCc2ccc(C(=O)O)cc2)c(Br)c1)c1cccc(F)c1	.	96*	.	.	-9	-27*
Cc1occc1C(=O)N/N=C/C=C/c1ccc(N(C)C)cc1	-3	-6	-1	-1	3	-10

Source: PubChem BioAssay (Broad Institute)
